Screening results (PubChem BioAssay)
PPC-1+TRAIL kill = compounds killing PPC-1 cancer cells with TRAIL present, primary screen, TRAIL potentiator project, ATPLite luminescence, uHTS; PPC-1 cells + TRAIL, ATPLite viability luminescence; cell killing (% activity), % at 4 µM or 5 µM; actives 0.41% (n = 220,000); AID 1443, 2008;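 active = cell killing above 50% in the first pass at 4 µM, then a duplicate retest at 5 µM averaging 50% or more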;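 also: plate controls were cells with TRAIL plus DMSO for no effect and medium-only wells lacking cells for full effect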
Platelet DG rel = inhibitors of platelet dense granule secretion, primary screen, cell-based, MLPCN, human platelets; actives 0.22% (n = 300,000); human platelet-rich plasma, SFLLRN dense granule ATP release, luminescence; AID 1663, 2009; inhibition, %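 (compounds screened at 7.5 µM in platelet-rich plasma)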;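 active = mean replicate score, as percent of positive control, at or above 50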
Lipid droplet = inhibitors of hepatocyte lipid droplet formation, primary screen, imaging, high-throughput imaging, BODIPY stain; AML12 mouse hepatocytes, oleate lipid droplets; inhibition, % at 6.5 µM; actives 0.4% (n = 240,000);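 active = lipid droplet intensity inhibited by at least 50%, with more than 500 cells counted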
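Technique: fluorescence imaging, 20x objective, two fields per well / Assay system: AML12 hepatocytes (mouse) / Measure: % inhibition of lipid droplet signal / Doses: 6.5 µM single-point dosing / Incubation: overnight exposure / Reagent: 100 µM oleic acid challenge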
STAT1 blocker = STAT1 signaling inhibitors, primary screen, cell-based, HTS, luciferase reporter; NIH 3T3 STAT1-luciferase reporter, IFN-gamma, luminescence; actives 0.35% (n = 200,000); inhibition, % at 5.5 µM;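 active = inhibition above a set limit, the mean inhibition across all tested compounds plus 3 SD, cut at about 34% in these data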;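 also: 0% = IFN-gamma with DMSO and 100% = IFN-gamma with 300 µM nifuroxazide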
TAG inh = inhibitors of triacylglycerol accumulation, primary screen, cell-based, uHTS, fluorescence, H9c2 | H9c2 cells, Nile Red lipid (TAG) fluorescence; cells loaded with 200 µM oleic acid | inhibition, % at 12.5 µM | actives 0.66% (n = 230,000) | AID 651582, 2012;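 active = pattern-corrected inhibition of lipid staining of at least 50% with the nuclear-stain viability signal not falling by more than 50%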;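 also: 0% = DMSO wells and 100% = triacsin C control wells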
STAT3 blocker = IL-6 driven STAT3 reporter inhibitors, primary screen, U3A cells, luciferase, luminescence, MLSCN library | IL-6 STAT3-luciferase reporter; host cell line lacks STAT1 | inhibition, % at 5.5 µM | actives 0.89% (n = 190,000) | AID 862, 2007;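 active = inhibition above the mean inhibition across all screened compounds plus 3 SD, cut at about 44% in these data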;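 also: 0% = DMSO only wells and 100% = 100 µM nifuroxazide control wells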
PPC1 cytotox = cytotoxicity in PPC-1 cells, confirmation, cytotoxicity control for TRAIL apoptosis potentiator project, cell-based, ATP content luminescence; shares compounds with PPC-1+TRAIL kill; PPC-1 viability, ATPlite luminescence, overnight; cytotoxicity, % at 5 µM; actives 50% (n = 1,200); AID 1447, 2008;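 active = reconfirmed compounds whose average cytotoxicity reaches 50% or more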;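 also: 0% = DMSO-treated cells and 100% = wells holding medium but no cells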
Lipid drop inh = hepatocyte lipid droplet accumulation inhibitors, confirmation, imaging, AML12 mouse hepatocytes, single concentration, high-content; shares compounds with Lipid droplet; BODIPY lipid droplet imaging; droplets induced with 100 µM oleic acid; inhibition, % at 5.2 µM; actives 65% (n = 870);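 active = inhibition of lipid droplet metric at least 50%, with more than 300 cells in each of four replicates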;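 also: plate controls were DMSO with oleic acid for no effect and 5 µM Triacsin-C for full effect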
AML12 cytotox = AML12 hepatocyte cytotoxicity, counter-screen for hepatic lipid droplet formation project, imaging, DAPI nuclear morphology imaging; shares compounds with Lipid droplet; AID 463200, 2010; AML12 mouse hepatocytes; hits give high values; cells fed 100 µM oleate overnight; z-score at 5 µM; actives 3% (n = 870); in the data active = z-score above about 6.3;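 also: compound exposure lasted overnight at 37 °C before fixation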
AML12 tox conf = AML12 hepatocyte cytotoxicity, confirmation, cytotoxicity control for hepatic lipid droplet formation project, cell-based, single concentration; shares compounds with Lipid droplet; AML12 mouse hepatocyte viability, ATP luminescence; cells loaded with 100 µM oleic acid; cytotoxicity, % at 50 µM; 530 tested, under 10 active;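 active = cytotoxicity above 50% in each of four replicates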;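 also: compound exposure lasted overnight at 37 °C before the ATP read; 0% = DMSO-treated cells and 100% = wells with no cells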
H9c2 TAG conf = triacylglycerol accumulation inhibitors, retest, confirmation, cell-based, single concentration, Nile Red fluorescence, H9c2; AID 651629, 2012; H9c2 lipid accumulation; cells loaded with 200 µM oleic acid; actives 71% (n = 990); shares compounds with TAG inh; inhibition, % at 12.5 µM;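 active = mean inhibition across replicates of 40% or more; inactive = mean inhibition below 40%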;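 also: plate controls were DMSO only wells for no effect and Triacsin C treated wells for full effect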
Starred values were filed as active, the others as inactive; ? = inconclusive; . = no result shown. The list is not random: actives were taken first. Their share in the collection is about 1.5%.

SMILES	PPC-1+TRAIL kill	Platelet DG rel	Lipid droplet	STAT1 blocker	TAG inh	STAT3 blocker	Lipid drop inh	AML12 cytotox	others
O=C(c1ccc(Cl)cc1)C1CCN(C(=O)NC2CCCCC2)CC1	7.7	2.9	70.3*	2.7	.	22.8	85.2*	-0.188	AML12 tox conf=10.2
CN1CCN(CC(O)COc2ccc(Cl)cc2)CC1 (stereo unspecified)	0.2	-0.3	7.9	-4.9	-3.0	-1.2	.	.	PPC1 cytotox=-16.1
C[C@@H]1CN([C@H](C)CO)C(=O)c2cc(C#CC(C)(C)O)cnc2O[C@@H]1CN(C)C(=O)C1CC1	.	.	.	.	5.8	.	.	.
CC(C)(C)C(=O)Cn1c(=O)n(CC2CCCO2)c(=O)c2ccccc21 (stereo unspecified)	15.4	12.2	54.6*	-2.8	.	3.2	9.3	-0.424
CC(=O)Nc1ccc(C(=O)N2CCCC(c3cc(C(=O)NCc4ccccc4)no3)C2)cc1 (stereo unspecified)	.	.	.	.	-29.2	.	.	.
CCOc1ccc(CCNC(=O)CCCn2c(=O)c3cccn3c3cccnc32)cc1OCC	.	2.5	69.2*	.	.	.	88.3*	-1.02	AML12 tox conf=4.2
Cc1ccc2nc(NC(=O)CN3C(=O)C4CC=CCC4C3=O)sc2c1 (stereo unspecified)	9.1	.	0.6	-17.7	0.6	18.1	.	.	PPC1 cytotox=20.9
CC(=O)NC(C)(c1ccccc1)c1nc(-c2cccc(F)c2)cs1 (stereo unspecified)	.	.	.	.	-17.9	.	.	.
COc1ccc(N2C[C@H](CSC)[C@@H](CC(=O)Nc3ccccc3)C2=O)cc1	.	.	.	.	65.5	.	.	.
CCC1(c2ccccc2)SC(=O)NC1=O (stereo unspecified)	.	.	.	.	-8.0	.	.	.
N=c1scc(-c2ccccc2)n1/N=C/c1ccco1	9.0	-1.6	54.5*	-4.3	.	-25.9	25.5	-0.56
NC(=O)Nc1ccc(C(=O)OCC(=O)N(Cc2ccccc2)C2CCS(=O)(=O)C2)cc1 (stereo unspecified)	-3.0	-6.1	0.6	2.2	-3.8	-1.9	.	.	PPC1 cytotox=0.4
Cc1ccc(C(=O)Nc2cc(C)c(OCC(=O)N3CCOCC3)c(C)c2)cc1	79.0*	-2.8	37.4	2.3	63.2*	12.2	.	.	PPC1 cytotox=78.9*;H9c2 TAG conf=41.6*
OC(COc1ccc2cc(Br)ccc2c1)Cn1ccnc1 (stereo unspecified)	.	-1.2	52.8*	.	.	.	27.5	-0.386
CCOc1ccc(CCNC(=O)Cn2cccc2C(=O)c2ccccc2)cc1OCC	18.5	-2.5	84.1*	-10.2	.	-1.9	108.8*	0.411	AML12 tox conf=12.7
COc1n[nH]c(C(=O)Nc2cc(F)ccc2C)c1[N+](=O)[O-]	3.8	10.5	55.4*	6.6	.	23.2	9.2	-0.666
CCOc1ccc(NS(=O)(=O)c2ccc(C(=O)N3CCC3)cc2)cc1	.	-3.8	71.0*	.	13.6	.	99.3*	-0.558	AML12 tox conf=14.3
CCCc1cc(C(=O)N2CCCC(N3CCN(c4ccccc4C)CC3)C2)n(C)n1 (stereo unspecified)	.	-2.6	-3.4	.	.	.	.	.
COc1ccc2c(c1)-c1c(ssc1=S)C(C)(C)N2S(=O)(=O)c1ccc(C)cc1	23.9	-3.8	50.8*	14.7	.	3.0	60.7	1.33
C[C@H](CO)N1C[C@H](C)[C@@H](CN(C)S(=O)(=O)c2ccc3c(c2)OCCCO3)OCc2cn(nn2)CCCC1=O	.	.	.	.	-2.1	.	.	.
COc1ccc(C(=O)CCC(=O)Nc2ccc(N3CCCCC3)cc2)cc1OC	.	3.4	91.8*	.	.	.	108.2*	0.00106	AML12 tox conf=10.8
COc1ccccc1NS(=O)(=O)c1ccc(N/N=C/c2c(C)nn(-c3ccccc3)c2N2CCCC2)c([N+](=O)[O-])c1	4.5	3.0	99.9*	-0.3	.	-1.2	114.4*	-1.05	AML12 tox conf=24.9
COc1cc(C=C2CCCC(=Cc3ccc(OCC4CO4)c(OC)c3)C2=O)ccc1OCC1CO1 (stereo unspecified)	.	.	.	.	45.7	.	.	.
Cc1[nH]n(-c2ccccc2)c(=O)c1N=Nc1cccc(Cl)c1	.	-6.8	63.7*	.	.	.	100.6*	-0.0574	AML12 tox conf=0.4
CCOc1cc(C(=O)OCC(=O)c2c[nH]c3ccccc23)ccc1OCC(=O)N1CCOCC1	-4.8	-3.5	.	3.1	0.5	-36.9	.	.	PPC1 cytotox=-13.3
SMILES	PPC-1+TRAIL kill	Platelet DG rel	Lipid droplet	STAT1 blocker	TAG inh	STAT3 blocker	Lipid drop inh	AML12 cytotox	others
CC12CCC3c4cc(CN5CCOCC5)c(O)cc4CCC3C1CCC2=O (stereo unspecified)	.	.	.	.	-19.9	.	.	.
C=C(C)c1cccc(C(C)(C)NC(=O)Nc2ccccc2OCC)c1	4.3	3.5	52.5*	-2.8	.	-2.5	53.3	0.0351
Cc1c(O)ccc(/C=N/Nc2nc(-c3cccnc3)nc3ccccc23)c1O	0.5	-0.7	52.5*	.	68.8*	.	81.2*	10.9*
COC(=O)c1ccc(-c2noc(CN(C)CC3CCCCO3)n2)cc1 (stereo unspecified)	6.0	-5.9	50.5*	-10.3	-13.7	4.4	8.0	0.0572
CCOc1ccccc1NC(=O)N1CCC(C(=O)c2ccc(F)cc2)CC1	8.7	-4.3	58.7*	4.1	48.5	13.2	94.6*	0.00254	AML12 tox conf=12.5
CN(C)CCCNC(=O)C(=O)Nc1ccc2c(c1)N(S(=O)(=O)c1cccs1)CCC2	.	3.9	.	.	19.4	.	.	.
COc1ccc(-c2cc(C(F)(F)F)nc(SCC(=O)N3CCOCC3)n2)cc1OC	22.9	?	5.5	0.4	-9.5	-5.7	.	.
COc1ccccc1C(=O)Nc1ccc2c(c1)nc1n2CCSC1	28.1	.	.	-30.0	.	4.5	.	.	PPC1 cytotox=34.9
CCN(CC)CCCNc1nc2cc(OC)c(OC)cc2c2nc(-c3ccccc3)nn12	26.1	1.0	1.3	-3.0	60.6*	0.1	.	.	PPC1 cytotox=22.0;H9c2 TAG conf=36.0
NC(=O)C(NN=C(c1ccccc1)c1ccccc1)c1ccccc1 (stereo unspecified)	.	.	.	.	-5.7	.	.	.
O=C(O)CC1=C(O)C(=O)N(c2ccccc2)C1c1ccccc1 (stereo unspecified)	-27.8	0.5	5.5	-5.9	-5.4	-5.6	.	.	PPC1 cytotox=-5.8
CCOc1ccc(CCNC(=O)Cn2nc(C)n3cccc3c2=O)cc1OCC	.	-0.8	78.9*	.	.	.	103.8*	-0.0837	AML12 tox conf=17.4
COc1cc(C(=O)NCCc2ccc(S(=O)(=O)N3CCCC3)cc2)cc(OC)c1OC	5.2	-0.5	-25.4	2.5	-8.0	0.4	.	.	PPC1 cytotox=5.0
